{"source": "ChEMBL document CHEMBL2073862", "about": "“Localization of organic anion transporting polypeptides in the rat and human ciliary body epithelium” (Exp Eye Res, 2005)", "key": {"[1]": {"target": "T1, Solute carrier organic anion transporter family member 4A1 (Homo sapiens, UniProt Q96BD0)", "T1 sequence (Q96BD0 whole entry)": "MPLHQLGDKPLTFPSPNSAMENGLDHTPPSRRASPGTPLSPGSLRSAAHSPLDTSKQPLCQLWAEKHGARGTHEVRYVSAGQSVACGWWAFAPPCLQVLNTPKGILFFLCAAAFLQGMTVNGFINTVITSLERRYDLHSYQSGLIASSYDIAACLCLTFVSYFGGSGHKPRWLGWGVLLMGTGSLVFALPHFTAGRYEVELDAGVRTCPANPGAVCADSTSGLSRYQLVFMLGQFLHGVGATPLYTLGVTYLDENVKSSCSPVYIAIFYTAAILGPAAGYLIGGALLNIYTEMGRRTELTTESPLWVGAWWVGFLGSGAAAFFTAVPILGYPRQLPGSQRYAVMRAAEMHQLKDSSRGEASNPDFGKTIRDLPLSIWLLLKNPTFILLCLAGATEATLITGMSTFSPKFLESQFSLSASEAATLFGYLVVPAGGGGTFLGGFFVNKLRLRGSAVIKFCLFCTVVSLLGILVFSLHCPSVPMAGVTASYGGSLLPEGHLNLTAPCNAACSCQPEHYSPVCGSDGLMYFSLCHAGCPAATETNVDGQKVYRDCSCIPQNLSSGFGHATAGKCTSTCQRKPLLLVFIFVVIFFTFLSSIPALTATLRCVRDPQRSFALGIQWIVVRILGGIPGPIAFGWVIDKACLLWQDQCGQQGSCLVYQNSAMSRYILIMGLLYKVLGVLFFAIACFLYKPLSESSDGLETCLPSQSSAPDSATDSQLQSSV", "test": "(§1) TP_TRANSPORTER: uptake in Xenopus laevis oocytes", "format": "functional, cell-based", "conditions": "oocyte", "summary_of_the_method": "(§2)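 Oocytes were injected with 5 ng of cRNA for human OATP1A2, 1C1, 2B1, 3A1 or 4A1, or with water, then cultured 3 days. Radioactivity was counted by scintillation, water-injected uptake was subtracted, and Km came from nonlinear regression of 12–15 oocytes.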"}, "[2]": {"target": "T2, Solute carrier organic anion transporter family member 3A1 (Homo sapiens, UniProt Q9UIG8)", "T2 sequence (Q9UIG8 whole entry)": "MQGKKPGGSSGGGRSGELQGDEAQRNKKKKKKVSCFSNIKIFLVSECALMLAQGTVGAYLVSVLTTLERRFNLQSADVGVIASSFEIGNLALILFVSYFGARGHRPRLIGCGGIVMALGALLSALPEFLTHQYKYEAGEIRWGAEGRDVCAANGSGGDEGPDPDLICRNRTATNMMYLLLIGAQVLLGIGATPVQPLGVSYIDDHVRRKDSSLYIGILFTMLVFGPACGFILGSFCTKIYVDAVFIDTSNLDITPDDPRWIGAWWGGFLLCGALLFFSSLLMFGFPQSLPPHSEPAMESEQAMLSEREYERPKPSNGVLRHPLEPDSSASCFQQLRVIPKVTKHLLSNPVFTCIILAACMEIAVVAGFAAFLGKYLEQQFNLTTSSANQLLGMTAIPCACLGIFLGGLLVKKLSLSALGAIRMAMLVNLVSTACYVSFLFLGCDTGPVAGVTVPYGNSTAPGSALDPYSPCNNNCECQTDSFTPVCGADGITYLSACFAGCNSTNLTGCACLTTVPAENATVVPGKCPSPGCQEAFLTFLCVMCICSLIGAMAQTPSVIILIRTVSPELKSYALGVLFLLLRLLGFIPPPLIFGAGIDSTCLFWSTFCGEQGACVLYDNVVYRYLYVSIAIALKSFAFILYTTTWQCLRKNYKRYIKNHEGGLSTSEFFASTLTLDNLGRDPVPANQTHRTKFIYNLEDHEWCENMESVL", "test": "as §1", "format": "functional, cell-based", "conditions": "oocyte", "summary_of_the_method": "as §2"}, "[3]": {"target": "T3, Solute carrier organic anion transporter family member 1C1 (Homo sapiens, UniProt Q9NYB5)", "T3 sequence (Q9NYB5 whole entry)": "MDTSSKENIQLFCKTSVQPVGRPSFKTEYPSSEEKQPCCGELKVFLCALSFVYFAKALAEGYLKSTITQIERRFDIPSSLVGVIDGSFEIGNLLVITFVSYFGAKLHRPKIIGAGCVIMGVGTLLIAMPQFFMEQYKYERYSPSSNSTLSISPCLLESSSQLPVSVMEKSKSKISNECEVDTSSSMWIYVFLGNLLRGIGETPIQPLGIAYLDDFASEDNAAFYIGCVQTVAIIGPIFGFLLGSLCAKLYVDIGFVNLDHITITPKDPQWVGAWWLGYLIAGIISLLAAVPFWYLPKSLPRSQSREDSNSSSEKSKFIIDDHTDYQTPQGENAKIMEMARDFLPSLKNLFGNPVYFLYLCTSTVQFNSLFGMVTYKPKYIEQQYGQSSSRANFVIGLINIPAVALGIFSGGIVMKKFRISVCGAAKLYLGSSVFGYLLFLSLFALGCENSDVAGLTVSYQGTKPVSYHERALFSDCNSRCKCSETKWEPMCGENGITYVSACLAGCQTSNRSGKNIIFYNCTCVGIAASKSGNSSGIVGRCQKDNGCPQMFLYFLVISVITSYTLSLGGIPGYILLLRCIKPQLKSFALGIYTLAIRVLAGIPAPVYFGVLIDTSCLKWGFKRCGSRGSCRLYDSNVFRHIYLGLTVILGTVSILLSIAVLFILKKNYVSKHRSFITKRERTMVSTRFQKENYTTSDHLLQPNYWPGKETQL", "test": "as §1", "format": "functional, cell-based", "conditions": "oocyte", "summary_of_the_method": "as §2"}, "[4]": {"target": "T4, Solute carrier organic anion transporter family member 2B1 (Homo sapiens, UniProt O94956)", "T4 sequence (O94956 whole entry)": "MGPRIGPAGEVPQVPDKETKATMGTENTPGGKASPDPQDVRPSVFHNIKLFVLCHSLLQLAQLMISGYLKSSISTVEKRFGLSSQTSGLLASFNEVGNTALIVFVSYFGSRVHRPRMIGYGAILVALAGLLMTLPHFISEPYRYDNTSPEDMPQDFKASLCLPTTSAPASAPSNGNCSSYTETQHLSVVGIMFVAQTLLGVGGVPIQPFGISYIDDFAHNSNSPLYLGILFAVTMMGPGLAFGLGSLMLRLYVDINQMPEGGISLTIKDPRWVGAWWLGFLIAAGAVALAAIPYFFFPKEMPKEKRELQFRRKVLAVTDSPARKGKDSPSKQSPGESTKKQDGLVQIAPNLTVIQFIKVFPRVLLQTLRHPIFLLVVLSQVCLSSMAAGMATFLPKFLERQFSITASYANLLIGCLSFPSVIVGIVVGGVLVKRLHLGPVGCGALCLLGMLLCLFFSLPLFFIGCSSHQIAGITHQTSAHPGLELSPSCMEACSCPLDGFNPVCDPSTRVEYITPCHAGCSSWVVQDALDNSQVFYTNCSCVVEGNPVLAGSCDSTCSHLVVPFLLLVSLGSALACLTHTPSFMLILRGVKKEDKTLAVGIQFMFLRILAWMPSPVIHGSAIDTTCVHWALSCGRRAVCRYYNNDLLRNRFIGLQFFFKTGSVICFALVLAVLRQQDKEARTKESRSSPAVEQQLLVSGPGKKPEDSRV", "test": "as §1", "format": "functional, cell-based", "conditions": "oocyte", "summary_of_the_method": "as §2"}, "[5]": {"target": "T5, Solute carrier organic anion transporter family member 1A2 (Homo sapiens, UniProt P46721)", "T5 sequence (P46721 whole entry)": "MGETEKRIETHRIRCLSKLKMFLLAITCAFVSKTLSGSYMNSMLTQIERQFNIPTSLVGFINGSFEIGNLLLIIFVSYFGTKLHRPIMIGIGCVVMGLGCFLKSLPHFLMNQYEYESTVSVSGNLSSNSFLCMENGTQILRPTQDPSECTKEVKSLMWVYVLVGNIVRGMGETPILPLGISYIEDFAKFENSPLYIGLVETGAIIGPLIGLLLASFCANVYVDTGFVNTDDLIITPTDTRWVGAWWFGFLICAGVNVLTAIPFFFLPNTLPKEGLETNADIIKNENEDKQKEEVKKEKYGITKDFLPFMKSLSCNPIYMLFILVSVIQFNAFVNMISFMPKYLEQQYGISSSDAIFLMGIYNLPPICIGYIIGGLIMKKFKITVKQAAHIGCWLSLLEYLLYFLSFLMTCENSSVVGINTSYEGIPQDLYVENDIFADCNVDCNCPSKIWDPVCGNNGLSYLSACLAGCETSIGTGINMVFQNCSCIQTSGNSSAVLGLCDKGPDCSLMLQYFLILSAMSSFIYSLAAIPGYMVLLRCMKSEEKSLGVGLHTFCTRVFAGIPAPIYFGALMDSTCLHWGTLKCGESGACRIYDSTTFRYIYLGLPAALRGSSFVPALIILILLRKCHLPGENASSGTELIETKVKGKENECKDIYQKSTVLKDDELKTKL", "test": "as §1", "format": "functional, cell-based, Oocyte", "summary_of_the_method": "as §2"}, "[6]": {"substrate": "CCCCCCCC(=O)CC[C@@H]1[C@@H](C/C=C\\CCCC(=O)O)[C@@H](O)C[C@H]1O", "test": "as §1", "format": "functional, cell-based, Oocyte", "summary_of_the_method": "as §2"}}}
{"molecule": "CCCCCCCC(=O)CC[C@@H]1[C@@H](C/C=C\\CCCC(=O)OC(C)C)[C@@H](O)C[C@H]1O", "note": "[UNOPROSTONE ISOPROPYL]", "values": [{"measurement": "Activity", "setting": "[1]", "value": "is not a substrate [(-)]"}, {"measurement": "Activity", "setting": "[2]", "value": "is not a substrate [(-)]"}, {"measurement": "Activity", "setting": "[3]", "value": "is not a substrate [(-)]"}, {"measurement": "Activity", "setting": "[4]", "value": "is not a substrate [(-)]"}, {"measurement": "Activity", "setting": "[5]; oocyte", "value": "is not a substrate [(-)]"}]}
{"molecule": "CCCCCCCC(=O)CC[C@@H]1[C@@H](C/C=C\\CCCC(=O)O)[C@@H](O)C[C@H]1O", "note": "[UNOPROSTONE]", "values": [{"measurement": "Activity", "setting": "[2]", "value": "is not a substrate [(-)]"}, {"measurement": "Activity", "setting": "[3]", "value": "is not a substrate [(-)]"}, {"measurement": "Km", "setting": "[5]; Xenopus laevis oocytes", "value": 93, "unit": "µM"}]}
{"molecule": "Solute carrier organic anion transporter family member 4A1 (Homo sapiens) (protein) MPLHQLGDKPLTFPSPNSAMENGLDHTPPSRRASPGTPLSPGSLRSAAHSPLDTSKQPLCQLWAEKHGARGTHEVRYVSAGQSVACGWWAFAPPCLQVLNTPKGILFFLCAAAFLQGMTVNGFINTVITSLERRYDLHSYQSGLIASSYDIAACLCLTFVSYFGGSGHKPRWLGWGVLLMGTGSLVFALPHFTAGRYEVELDAGVRTCPANPGAVCADSTSGLSRYQLVFMLGQFLHGVGATPLYTLGVTYLDENVKSSCSPVYIAIFYTAAILGPAAGYLIGGALLNIYTEMGRRTELTTESPLWVGAWWVGFLGSGAAAFFTAVPILGYPRQLPGSQRYAVMRAAEMHQLKDSSRGEASNPDFGKTIRDLPLSIWLLLKNPTFILLCLAGATEATLITGMSTFSPKFLESQFSLSASEAATLFGYLVVPAGGGGTFLGGFFVNKLRLRGSAVIKFCLFCTVVSLLGILVFSLHCPSVPMAGVTASYGGSLLPEGHLNLTAPCNAACSCQPEHYSPVCGSDGLMYFSLCHAGCPAATETNVDGQKVYRDCSCIPQNLSSGFGHATAGKCTSTCQRKPLLLVFIFVVIFFTFLSSIPALTATLRCVRDPQRSFALGIQWIVVRILGGIPGPIAFGWVIDKACLLWQDQCGQQGSCLVYQNSAMSRYILIMGLLYKVLGVLFFAIACFLYKPLSESSDGLETCLPSQSSAPDSATDSQLQSSV", "values": [{"measurement": "Km", "setting": "[6]", "value": 132, "unit": "µM"}]}
{"molecule": "Solute carrier organic anion transporter family member 2B1 (Homo sapiens) (protein) MGPRIGPAGEVPQVPDKETKATMGTENTPGGKASPDPQDVRPSVFHNIKLFVLCHSLLQLAQLMISGYLKSSISTVEKRFGLSSQTSGLLASFNEVGNTALIVFVSYFGSRVHRPRMIGYGAILVALAGLLMTLPHFISEPYRYDNTSPEDMPQDFKASLCLPTTSAPASAPSNGNCSSYTETQHLSVVGIMFVAQTLLGVGGVPIQPFGISYIDDFAHNSNSPLYLGILFAVTMMGPGLAFGLGSLMLRLYVDINQMPEGGISLTIKDPRWVGAWWLGFLIAAGAVALAAIPYFFFPKEMPKEKRELQFRRKVLAVTDSPARKGKDSPSKQSPGESTKKQDGLVQIAPNLTVIQFIKVFPRVLLQTLRHPIFLLVVLSQVCLSSMAAGMATFLPKFLERQFSITASYANLLIGCLSFPSVIVGIVVGGVLVKRLHLGPVGCGALCLLGMLLCLFFSLPLFFIGCSSHQIAGITHQTSAHPGLELSPSCMEACSCPLDGFNPVCDPSTRVEYITPCHAGCSSWVVQDALDNSQVFYTNCSCVVEGNPVLAGSCDSTCSHLVVPFLLLVSLGSALACLTHTPSFMLILRGVKKEDKTLAVGIQFMFLRILAWMPSPVIHGSAIDTTCVHWALSCGRRAVCRYYNNDLLRNRFIGLQFFFKTGSVICFALVLAVLRQQDKEARTKESRSSPAVEQQLLVSGPGKKPEDSRV", "values": [{"measurement": "Km", "setting": "[6]", "value": 91, "unit": "µM"}]}
